We go through seven molecules from publication PMC3044235 (Analytical and Bioanalytical Chemistry, 2010).

Values joined by “and” are separate entries in the source; they are usually repeats but may differ in a detail not shown here. Equal values may be shown once.

The format of data set [1] is in vivo, human. Particulars: healthy volunteers, diet rich in fruits, vegetables, tea, and wine. The method in brief:
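Volunteers on a flavonoid-rich diet also took oral flavonoid/isoflavone tablets; urine was sampled 5 h post-dose. Urine was deproteinised with acetonitrile/methanol, hydrolysed with β-glucuronidase/sulfatase (H. pomatia, pH 4.66, 18 h, 37 °C), cleaned by SPE and run on reversed-phase UHPLC (0.05% TFA/acetonitrile gradient, 25 °C, UV 254 and 280 nm). Amounts came from calibration curves in blank urine; identities were confirmed by HPLC–ESI-MS–MS.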

Data set [2] is classed as in vivo, human. The following applies: for approximate average daily output in urine: assuming the mean 24-h urine volume is 1.4 L; for AUC(0-inf) / AUC(0-t) / Tmax / half-life: human, urine, po; for percentage excreted in urine within 24 h of the administered dose: within 24 h after ingestion of the tablets. The method in brief: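 Healthy volunteers (21–48 y) took oral flavonoid/isoflavone tablets. Processing: acetonitrile/methanol precipitation, centrifugation, β-glucuronidase/sulfatase (H. pomatia) hydrolysis at pH 4.66 for 18 h at 37 °C, then SPE. Reversed-phase UHPLC used a 0.05% TFA/acetonitrile gradient, UV 254/280 nm, and blank-urine calibration. Kel came from terminal-slope regression; t1/2 = 0.693/Kel.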

The mark [3] stands for this setting: human urine, oral pharmaceutical preparations, n = 6, mean±S.D.

Take `Oc1cc(O)c2c(c1)OC(c1ccc(O)c(O)c1)C(O)C2` (racemic) [(±)-CA, (±)-catechin]: in data set [1], the “mean concentration in urine” value was found to be 5427.34 ng/mL.
As to `Oc1cc(O)c2c(c1)O[C@H](c1ccc(O)c(O)c1)[C@H](O)C2` [(−)-EC, (−)-epicatechin], in data set [1], the “mean concentration in urine” value amounted to 2724.26 ng/mL.
Regarding `O=c1c(-c2ccc(O)cc2)coc2cc(O)ccc12` [DA, daidzein], in data set [2], the “approximate average daily output in urine” value is on record as ~0.14 mg; the AUC(0-inf) (commonly the area under the concentration-time curve extrapolated to infinity) was 7730 ± 414 µg·h/mL; the AUC(0-t) (in general, the area under the concentration-time curve up to a stated or last time point) is 7710 ± 410 µg·h/mL; the time to peak (Tmax) (as a rule, the time from dosing to the highest level) was 7 h. In data set [2], the half-life – broadly, the time needed for the level to fall by half in the phase considered – is 4.43 ± 0.86 h and the “percentage excreted in urine within 24 h of the administered dose” value (“percentage excreted in urine within 24 h” for short) turned out to be 17%. Besides, the “C max, peak concentration in urine” value in data set [2] (setting [3]) amounted to 228.0 ± 5.34 ng/mL.
For `COc1cc2c(=O)c(-c3ccc(O)cc3)coc2cc1O[C@@H]1O[C@H](CO)[C@@H](O)[C@H](O)[C@H]1O` [GLY, glycitin], in data set [2], the “approximate average daily output in urine” value is reported as ~1.73 mg and the “percentage excreted in urine within 24 h” value is 30%. Also, in data set [2] (human urine, oral pharmaceutical preparations, n = 6), the “T max, time to reach peak concentration” value is 5 h. Also, in data set [2] (setting [3]), the “AUC(0–t), area under the urine concentration–time curve” value stood at 86628.8 ± 1769.0 µg·h/mL; the “AUC(0–∞), area under the urine concentration–time curve” value turned out to be 86678.1 ± 1766.7 µg·h/mL; the “C max, peak concentration in urine” value is 5482.33 ± 10.78 ng/mL and 5482.3 ± 10.8 ng/mL.
As for `COc1ccc([C@@H]2CC(=O)c3c(O)cc(O)cc3O2)cc1O` [HST, hesperetin], the “mean concentration in urine” value in data set [1] is given as “detected in urine, but not quantified”.
In the case of `C[C@@H]1O[C@@H](Oc2c(-c3ccc(O)c(O)c3)oc3cc(O)cc(O)c3c2=O)[C@H](O)[C@H](O)[C@H]1O` [QUR, quercitrin], in data set [1], the “mean concentration in urine” value is 73.57 ng/mL.
On to `C[C@@H]1O[C@@H](OC[C@H]2O[C@@H](Oc3c(-c4ccc(O)c(O)c4)oc4cc(O)cc(O)c4c3=O)[C@H](O)[C@@H](O)[C@@H]2O)[C@H](O)[C@H](O)[C@H]1O` [RUT, rutin], for which, in data set [2], the “approximate average daily output in urine” value is listed as ~0.19 mg, the AUC(0-inf) worked out at 12820 ± 78.9 µg·h/mL, the AUC(0-t) was determined as 12810 ± 77.3 µg·h/mL and the Tmax came out at 8 h. In addition, in data set [2], the half-life was 3.98 ± 0.53 h and the “percentage excreted in urine within 24 h” value was 1%. In addition, the “C max, peak concentration in urine” value in data set [2] (setting [3]) amounted to 780.2 ± 10.39 ng/mL.
